Broadly, the AC50 is the concentration at which the activity in the assay is half-maximal.

The values that follow come from PubChem BioAssay AID449754 (Broad Institute, 2010).

The subject of the experiment is MEF Bax/Bak KO A1-BIM, caspase-Glo luminescence, 3 h. The experiment in a line: caspase signal in Bax-Bak null A1-BIM cells – cell-based, Bax-Bak knockout MEF, A1-2A-BIM, luminescence, counter-screen for A1 inhibitor project, dose response (AID 449754).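 Further: counterscreen where caspase activation signals off-target toxicity not A1 inhibition.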 In short, it runs like this: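 Material: A1-2A-BIM MEFs lacking Bax and Bak / Buffer or medium: RPMI-1640, 10% FBS / Compound: 100 nL pinned compound per well / Timing: 3 h compound at 37 °C, 1 h detection at RT / Technique: CaspaseGlo luminescence, reagent diluted 1:1 in 50 mM HEPES / Read-out basis: caspase activity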
(Counterscreens check selectivity or assay interference.)

Results filed as inconclusive are left out. Active and inactive are the calls of the source.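 How the source made its calls: active means compounds whose fitted caspase activation AC50 is no more than tenfold above the top tested dose; inconclusive means flat fit with 30 to 70% activity, or a failed fit; inactive means the rest.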

Consider `COc1cc(NC(=O)c2cccc(C)c2)ccc1NC(=O)c1cc2ccccc2o1`, for which the AC50 was > 35 µM (inactive). The result for `Cc1c(CCOC(=O)c2ccc(N3CCOCC3)c([N+](=O)[O-])c2)sc[n+]1CC#N` reads > 35 µM (inactive); that for `O=C(CCl)N=c1sccn1Cc1ccccc1Cl`, > 35 µM (inactive). As to `Cc1ccc(CS(=O)(=O)c2ncc(Cl)c(C(=O)Nc3nnc(C(C)C)s3)n2)cc1`, the AC50 was > 35 µM (inactive). Take `CC(C)(C)c1ccc(C(=O)Nc2ccc(O)c3c(=O)cc(-c4cccc(Cl)c4)oc23)cc1`: the AC50 is > 35 µM (inactive). The result for `CC1(C)C[C@H](O)[C@]2(CO)[C@H](O)C[C@]3(C)C(=CCC4[C@@]5(C)CC[C@H](O)C(C)(C)C5CC[C@]43C)[C@@H]2C1` (stereo partly specified) reads > 35 µM (inactive).

As for `CCCCNC(=S)N/N=C/c1ccc(OCC(=O)Nc2c(C)cc(C)cc2C)c(OC)c1`, the AC50 is > 35 µM (inactive). For the compound `CN(C)CCCN(C(=O)c1cc2cc([N+](=O)[O-])ccc2s1)c1nc2cc3c(cc2s1)OCCO3`, the AC50 was > 35 µM (inactive). With `Clc1ccccc1CN(Cc1ccccc1)c1ncnc2nc[nH]c12`, the AC50 was > 35 µM (inactive). Consider `COc1cc(NC(=O)c2ccc(Cl)cc2Cl)ccc1-c1cc2ccccc2oc1=O`, for which the AC50 was > 35 µM (inactive).

As to `COc1ccc(NC(=O)CSc2nc3ccc(Nc4nc(N5CCOCC5)nc(N5CCOCC5)n4)cc3s2)cc1`, the AC50 is > 35 µM (inactive). With `CCOC(=O)N1C(=O)[C@@](c2ccc(Cl)cc2)(C(C)C)N1C(=O)OCC`, the concentration at half-maximal activity (AC50) was 35.1 µM.

`Cc1cc(C)cc(NC(=O)/C(C#N)=C/c2cn(CC(=O)NCc3ccco3)c3ccccc23)c1`: the AC50 was 6.71 µM. Turning to `CCc1nn(-c2cc(Oc3cccc4ccccc34)nc(-c3ccccc3)n2)c(N)c1C#N`, the AC50 was > 35 µM (inactive).

In the case of `CN1C2CCC1/C(=C/c1ccccn1)C(=O)/C2=C\c1ccccn1`, the AC50 was > 35 µM (inactive). `O=[N+]([O-])/C=C/c1cn(Cc2ccc(Cl)cc2)c2ccccc12`: the AC50 was 20.7 µM. Under `COc1ccc(C2CC(c3c(O)cc(C)oc3=O)=NCCS2)c(OC)c1` (stereo unspecified) stands > 35 µM (inactive). Consider `Cc1cc(C)cc(Cn2ncc(Cl)c(Cl)c2=O)c1`, for which the AC50 is > 35 µM (inactive). In the case of `O=C(Nc1ccc2oc(-c3ccccc3)nc2c1)c1ccccc1F`, the AC50 is > 35 µM (inactive). Regarding `COc1cc2cnc(-c3ccccc3)c(-c3cccc(C(F)(F)F)c3)c2cc1OC`, the AC50 is > 35 µM (inactive). Take `COc1cc(NC(=O)c2ccccc2)c(OC)cc1NC(=O)Cc1ccc(Br)cc1`: the AC50 was > 35 µM (inactive). Under `Cc1cccc(Nc2nc(N)c([N+](=O)[O-])c(N3CCCC(C)C3)n2)c1` (stereo unspecified) stands > 35 µM (inactive). Under `CN(C)CCN(C(=O)/C=C/c1cccs1)c1nc2c(F)cc(F)cc2s1` stands > 35 µM (inactive); under `CCc1ccc(NC(=O)c2nc(S(=O)(=O)Cc3ccccc3)ncc2Cl)cc1`, > 35 µM (inactive). As to `c1ccc(-c2sc3ccccc3c2-c2ccc(OCCN3CCCC3)cc2)cc1`, the AC50 was 33 µM. Under `Cc1ccc(S(=O)(=O)N(C)Cc2ccc(C(=O)N/N=C/c3ccc(OC(F)F)cc3)cc2)cc1` stands > 35 µM (inactive).
